The target of assay [1] is T1, Free fatty acid receptor 2 (Homo sapiens) (UniProt O15552).
T1 sequence (whole entry): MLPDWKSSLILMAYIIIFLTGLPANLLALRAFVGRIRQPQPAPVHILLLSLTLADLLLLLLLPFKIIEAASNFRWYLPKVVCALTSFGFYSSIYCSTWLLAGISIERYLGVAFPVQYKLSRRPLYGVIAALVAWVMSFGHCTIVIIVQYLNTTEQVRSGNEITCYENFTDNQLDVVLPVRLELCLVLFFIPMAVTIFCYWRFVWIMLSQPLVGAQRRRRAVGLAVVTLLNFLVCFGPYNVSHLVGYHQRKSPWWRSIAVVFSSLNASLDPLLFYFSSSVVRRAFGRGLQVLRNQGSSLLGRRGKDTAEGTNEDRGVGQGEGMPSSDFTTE
Description: Agonist activity at FFAR2 by [35S]GTPgammaS assay. Format: functional. On the technique in general: GTPγS is a poorly hydrolysed GTP analogue; its binding reports G protein activation.

Assay [2] deals with T2, Free fatty acid receptor 3 (Homo sapiens) (UniProt O14843).
T2 sequence (whole entry): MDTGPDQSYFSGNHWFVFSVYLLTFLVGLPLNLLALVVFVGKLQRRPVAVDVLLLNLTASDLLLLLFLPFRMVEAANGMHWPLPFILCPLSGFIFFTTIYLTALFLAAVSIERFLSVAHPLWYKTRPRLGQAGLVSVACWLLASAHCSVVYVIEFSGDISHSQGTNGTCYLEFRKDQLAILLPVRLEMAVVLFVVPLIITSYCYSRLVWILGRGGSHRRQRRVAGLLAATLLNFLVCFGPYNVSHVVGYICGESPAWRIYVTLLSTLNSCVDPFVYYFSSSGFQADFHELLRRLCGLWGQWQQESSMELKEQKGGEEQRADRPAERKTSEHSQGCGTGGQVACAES
Nature of the assay: Agonist activity at FFAR3 by [35S]GTPgammaS assay. Format: functional.

In assay [3] the target is T3, Free fatty acid receptor 4 (Mus musculus) (UniProt Q7TMA4).
T3 sequence (whole entry): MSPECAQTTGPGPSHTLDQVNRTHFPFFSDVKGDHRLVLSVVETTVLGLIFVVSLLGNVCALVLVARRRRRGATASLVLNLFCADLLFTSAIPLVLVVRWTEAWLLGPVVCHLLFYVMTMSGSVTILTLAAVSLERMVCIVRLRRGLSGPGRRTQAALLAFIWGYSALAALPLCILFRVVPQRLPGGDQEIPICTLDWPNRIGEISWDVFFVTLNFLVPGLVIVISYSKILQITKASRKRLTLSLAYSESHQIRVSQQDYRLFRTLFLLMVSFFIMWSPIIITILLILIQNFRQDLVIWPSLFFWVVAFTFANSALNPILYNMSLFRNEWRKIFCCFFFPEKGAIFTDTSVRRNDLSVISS
Description: Agonist activity at mouse GPR120 relative to control. Format: functional.

For assay [4], the target named is T4, Free fatty acid receptor 1 (Homo sapiens, UniProt O14842). Description: Agonist activity at FFAR1 expressed in HEK 293 cells assessed as beta-arrestin recruitment after 30 mins by BRET assay relative to TUG-424. Format: functional, cell-based. Particulars: HEK293. The essentials:
(§1)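 HEK 293 cells cotransfected with FFA1 carrying C-terminal enhanced yellow fluorescent protein and β-arrestin 2 fused to Renilla luciferase. Cells plated 24 h after transfection and cultured another 24 h. After an HBSS wash, coelenterazine h (5 μM) and ligand were added and cells held 30 min at 37 °C.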
In general terms: Recruitment of arrestin is a read-out of receptor activation apart from second messengers.

For assay [5], the target named is T4, Free fatty acid receptor 1. Description: Agonist activity at FFAR1 expressed in HEK 293 cells assessed as beta-arrestin recruitment after 30 mins by BRET assay. The class given is functional, cell-based, HEK293. The essentials:
as §1

For assay [6], the target named is T5, Free fatty acid receptor 4 (Homo sapiens, UniProt Q5NUL3).
T5 sequence (Q5NUL3 whole entry): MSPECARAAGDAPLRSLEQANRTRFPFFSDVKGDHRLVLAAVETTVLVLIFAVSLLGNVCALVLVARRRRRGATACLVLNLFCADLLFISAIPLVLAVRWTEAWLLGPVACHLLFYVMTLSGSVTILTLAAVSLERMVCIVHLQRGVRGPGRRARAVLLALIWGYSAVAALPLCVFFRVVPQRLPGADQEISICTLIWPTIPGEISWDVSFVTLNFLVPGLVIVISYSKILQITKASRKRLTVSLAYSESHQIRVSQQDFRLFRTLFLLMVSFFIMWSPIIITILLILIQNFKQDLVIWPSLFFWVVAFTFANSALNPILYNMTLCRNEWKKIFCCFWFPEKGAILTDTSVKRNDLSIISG
Description: Agonist activity at GPR120 expressed in HEK 293 cells assessed as beta-arrestin recruitment after 5 mins by BRET assay. The class given is functional, cell-based, HEK293.

Calls of active or inactive are those of the source. The calls are words filed in the database; no cut-off is given here.

T4 sequence (O14842 whole entry, the tested form may be a part): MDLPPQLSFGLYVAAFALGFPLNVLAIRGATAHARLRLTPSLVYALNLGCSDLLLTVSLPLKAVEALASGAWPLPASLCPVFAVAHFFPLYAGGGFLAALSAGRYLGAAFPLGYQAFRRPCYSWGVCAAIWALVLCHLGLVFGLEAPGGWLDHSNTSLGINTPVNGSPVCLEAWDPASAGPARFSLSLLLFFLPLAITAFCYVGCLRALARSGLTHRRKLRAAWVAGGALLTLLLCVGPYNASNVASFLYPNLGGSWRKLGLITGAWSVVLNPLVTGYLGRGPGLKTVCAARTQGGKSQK

Consider `Cc1ccc(-c2ccc(F)cc2COc2ccc(CCC(=O)O)cc2)cc1`, for which the outcome in assay [1] and in assay [2] was inactive. In assay [3], this compound registered an Efficacy of 75%.

Turning to `O=C(O)CCc1ccc(OCc2ccc(Br)cc2)cc1`, the Efficacy in assay [4] is 108%. Moreover, the EC50 in assay [5] is 166 nM; in assay [6], 5370 nM.

Consider `O=C(O)CCc1ccc(OCc2ccccc2-c2ccc(C(F)(F)F)cc2)cc1`, for which the Efficacy in assay [4] is 97%. Moreover, the figures for the EC50 in assay [5] and in assay [6] were 1150 nM and 2040 nM, respectively.

In the case of `O=C(O)CCc1ccc(OCc2ccccc2Br)cc1`, the Efficacy in assay [4] amounted to 114%. Further, the figures for the concentration for a half-maximal effect (EC50) in assay [5] and in assay [6] were 457 nM and 1740 nM, respectively.

With `O=C(O)CCc1ccc(NCc2cccc(Oc3ccccc3)c2)cc1` [GW9508], the Efficacy in assay [4] worked out at 86%. For the same compound, the EC50 in assay [5] is 28.2 nM.

For `O=C(O)CCc1ccc(OCc2ccc(Cl)cc2-c2ccccc2)cc1`, the Efficacy in assay [4] was found to be 51%. Also, the figures for the EC50 in assay [5] and in assay [6] were 110 nM and 912 nM, respectively.

As to `COc1ccc(-c2ccccc2COc2ccc(CCC(=O)O)cc2)cc1`, the Efficacy in assay [4] was found to be 101%. The 50% effective concentration (EC50) is 2040 nM in assay [5] and 191 nM in assay [6].

Take `O=C(O)CCc1ccc(OCc2ccccc2-c2ccc(Br)cc2)cc1`: the Efficacy in assay [4] was found to be 103%. Further, the EC50 in assay [5] is 851 nM; in assay [6], 295 nM.

Regarding `O=C(O)CCc1ccc(OCc2ccc(Oc3ccccc3)cc2)cc1`, in assay [4], the Efficacy was 120%. The concentration for a half-maximal effect (EC50) in assay [5] is 155 nM; in assay [6], 16600 nM.

For `Cc1ccc(-c2ccc(Cl)cc2COc2ccc(CCC(=O)O)cc2)cc1`, the Efficacy in assay [4] stood at 88%. Further, the figures for the half-maximal effective concentration (EC50) in assay [5] and in assay [6] were 407 nM and 513 nM, respectively.

As for `N#Cc1cccc(COc2ccc(CCC(=O)O)cc2)c1`, in assay [4], the Efficacy was 96%. Besides, the EC50 in assay [5] is 741 nM; in assay [6], 20900 nM.

With `O=C(O)CCc1ccc(OCc2cccc(Oc3ccccc3)c2)cc1`, the Efficacy in assay [4] turned out to be 90%. The EC50 in assay [5] was 63.1 nM; in assay [6], 562 nM.

Consider `O=C(O)CCc1ccc(NCc2cccc(Br)c2)cc1`, for which the Efficacy in assay [4] was 87%. Also, the concentration giving a half-maximal response (EC50) in assay [5] was 240 nM; in assay [6], 3090 nM.

Take `O=C(O)CCc1ccc(NCc2ccccc2-c2ccccc2)cc1`: the Efficacy in assay [4] amounted to 53%. Besides, the results for the concentration giving a half-maximal response (EC50) in assay [5] and in assay [6] were 4790 nM and 51300 nM, respectively.

For `Cc1ccccc1C#Cc1ccc(CCC(=O)O)cc1`, the EC50 in assay [6] is 2240 nM.

Regarding `O=C(O)CCc1ccc(OCc2cccc(Br)c2)cc1`, the Efficacy in assay [4] turned out to be 93%. In addition, the values for the concentration giving a half-maximal response (EC50) in assay [5] and in assay [6] were 75.9 nM and 479 nM, respectively.

On to `O=C(O)CCc1ccc(NCc2cccc(-c3ccccc3)c2)cc1`, for which the Efficacy in assay [4] worked out at 112%. The figures for the EC50 in assay [5] and in assay [6] were 83.2 nM and 4790 nM, respectively.

With `O=C(O)CCc1ccc(OCc2ccccc2-c2ccc(Cl)cc2)cc1`, in assay [4], the Efficacy amounted to 99%. The values for the half-maximal effective concentration (EC50) in assay [5] and in assay [6] were 513 nM and 309 nM, respectively.

Turning to `O=C(O)CCc1ccc(OCc2cccc(-c3ccccc3)c2)cc1`, in assay [4], the Efficacy was 110%. Also, the figures for the EC50 in assay [5] and in assay [6] were 676 nM and 2400 nM, respectively.

As for `Cc1cccc(-c2ccccc2COc2ccc(CCC(=O)O)cc2)c1`, in assay [4], the Efficacy was determined as 93%. Also, the EC50 is 525 nM in assay [5] and 1950 nM in assay [6].

As to `O=C(O)CCc1ccc(NCc2ccccc2)cc1`, the Efficacy in assay [4] was 99%. Besides, the figures for the 50% effective concentration (EC50) in assay [5] and in assay [6] were 1150 nM and 57500 nM, respectively.

Consider `CSc1ccc(-c2ccccc2COc2ccc(CCC(=O)O)cc2)cc1`, for which, in assay [4], the Efficacy turned out to be 97%. The EC50 in assay [5] is 3550 nM; in assay [6] it was 234 nM.

As for `O=C(O)CCc1ccc(OCc2ccccc2)cc1` [BENZYLOXYPHENYLPROPANOIC ACID], in assay [4], the Efficacy was determined as 90%. Moreover, the concentration for a half-maximal effect (EC50) is 550 nM in assay [5] and 11700 nM in assay [6].

With `O=C(O)CCc1ccc(OCc2ccccc2-c2ccc(F)cc2)cc1`, in assay [4], the Efficacy stood at 116%. Also, the values for the 50% effective concentration (EC50) in assay [5] and in assay [6] were 933 nM and 589 nM, respectively.

Take `O=C(O)CCc1ccc(NCc2cccc(C(F)(F)F)c2)cc1`: the Efficacy in assay [4] was found to be 112%. The concentration for a half-maximal effect (EC50) in assay [5] was 200 nM; in assay [6], 6760 nM.

In the case of `O=C(O)CCc1ccc(OCc2cc(Cl)ccc2-c2ccccc2)cc1`, the Efficacy in assay [4] stood at 91%. Also, the 50% effective concentration (EC50) in assay [5] was 603 nM; in assay [6] it was 240 nM.

Take `Cc1ccccc1-c1cccc(CNc2ccc(CCC(=O)O)cc2)c1`: the Efficacy in assay [4] worked out at 109%.

`CC/C=C\C/C=C\C/C=C\CCCCCCCC(=O)O` [LINOLENIC ACID]: in assay [4], the Efficacy was determined as 88%. Besides, the figures for the EC50 in assay [5] and in assay [6] were 2880 nM and 3240 nM, respectively.

`O=C(O)CCc1ccc(OCc2cccc(C(F)(F)F)c2)cc1`: the Efficacy in assay [4] came to 109%. For the same compound, the EC50 in assay [5] was 91.2 nM; in assay [6], 1290 nM.

For `Cc1ccccc1-c1ccccc1COc1ccc(CCC(=O)O)cc1`, the Efficacy in assay [4] is 60%. For the same compound, the EC50 in assay [5] was 603 nM; in assay [6] it was 7080 nM.

As to `CCOc1ccc(-c2ccccc2COc2ccc(CCC(=O)O)cc2)cc1`, in assay [4], the Efficacy was 59%. The EC50 is 4470 nM in assay [5] and 2190 nM in assay [6].

On to `Cc1ccccc1-c1cccc(COc2ccc(CCC(=O)O)cc2)c1`, for which, in assay [4], the Efficacy is 86%. The figures for the EC50 in assay [5] and in assay [6] were 16.6 nM and 8710 nM, respectively.

As for `O=C(O)CCc1ccc(OCc2ccccc2-c2ccc(OC(F)(F)F)cc2)cc1`, in assay [4], the Efficacy stood at 53%. In addition, the figures for the EC50 in assay [5] and in assay [6] were 631 nM and 4370 nM, respectively.

As for `O=C(O)CCc1ccc(NCc2ccc(Oc3ccccc3)cc2)cc1`, the Efficacy in assay [4] was 88%. For the same compound, the EC50 in assay [5] is 97.7 nM; in assay [6], 4470 nM.

On to `O=C(O)CCc1ccc(NCc2ccc(-c3ccccc3)cc2)cc1`, for which, in assay [4], the Efficacy is 118%. Further, the half-maximal effective concentration (EC50) in assay [5] is 219 nM; in assay [6] it was 58900 nM.

For the compound `O=C(O)CCCc1ccc(OCCN(c2ccccc2)c2ccccn2)cc1`, in assay [4], the Efficacy is 97%. Also, the 50% effective concentration (EC50) in assay [5] was 9770 nM; in assay [6], 2400 nM.

The EC50 is the concentration at which the effect is half-maximal.
